We go through 18 molecules from ChEMBL document CHEMBL4480403, “DDX3X Helicase Inhibitors as a New Strategy To Fight the West Nile Virus Infection” (J Med Chem, 2019).

SMILES strings stand for the structures. Activity calls are given as the source filed them. The rule behind the calls is not given here.

For data set [1], the target named is ATP-dependent RNA helicase DDX3X (Homo sapiens, UniProt O00571). Put plainly: Inhibition of full length His-tagged human DDX3X expressed in Escherichia coli assessed as reduction in DDX3X helicase activity using FAM-labeled double stranded RNA as substrate after 40 mins by FRET assay relative to control. The procedure, abridged:
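Recombinant His-tagged full-length DDX3X expressed in E. coli, Ni-NTA purified. Unwinding of FAM-labelled dsRNA, with capture strand at 100 nM, in Tris-HCl pH 8, 70 mM KCl, 2 mM MgCl2, 2 mM DTT, 2 mM ATP. Started with DDX3X, 37°C, 40 min, fluorescence read every 30 s. Initial slope gives unwinding rate; IC50 by nonlinear regression of triplicates.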

Data set [2] has as its system West Nile virus. Kind of data set: Antiviral activity against West Nile virus infected in human HuH7 cells incubated for 4 days by crystal violet staining based plaque reduction assay. In kind it is functional, organism-based. The note with it: Huh-7, 96 h. The procedure, abridged: (§1)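 Huh7 cells (2.5 × 10^5 per well, overnight) infected with lineage 2 WNV at MOI 0.1 for 1 h at 37°C, washed, then compound added in 10-fold dilutions (final 100–0.01 μM) with DMSO as virus control. Agarose overlay, 4 days at 37°C, methanol fixation, crystal violet staining. PFU relative to DMSO; IC50 by exponential fit at 50% PFU. Duplicates, repeated at least twice.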
(In a plaque reduction assay, fewer plaques than in the control indicate reduced infectivity or spread.)

The nature of data set [3]: Cytotoxicity against human HuH7 cells after 3 days by MTT assay. The format is cell-based, Huh-7. The note with it: human, HuH7 cells. The method in brief: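 Huh7 cells (2.5 × 10^4 per well) adhered overnight. Confluent monolayers washed, then treated with compound (final 100–0.01 μM) or DMSO control for 3 days at 37°C. Viability by MTT, absorbance 570 nm, expressed relative to DMSO-treated cells.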
In general terms: Tetrazolium assays rely on reduction of a dye to a coloured formazan, in cell work by metabolically active cells.

The nature of data set [4]: Apparent permeability of the compound by PAMPA. The format is ADME. The procedure, abridged: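 PAMPA: 0.5 mM donor solution in pH 7.4 phosphate buffer, diluted from 1 mM DMSO stock. Filter coated with 1% phosphatidylcholine in dodecane; acceptor 50% DMSO in buffer. Incubated 5 h at room temperature with shaking. Donor and acceptor quantified by LC-UV at 280 nm and Papp calculated. Three plates on different days.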
On the technique in general: The PAMPA barrier holds no transporters, so it reflects passive diffusion.

Data set [5] in a line: Metabolic stability in human liver microsomes at 50 uM after 60 mins in presence of NADPH-generating system by LC-UV-MS analysis. Conditions: read-out: Stability. In kind it is ADME, Microsome. The procedure, abridged:
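Compound at 50 μM final (DMSO ≤2%) incubated with human liver microsomes (0.2 mg/mL) and NADPH-generating system in 125 mM phosphate buffer pH 7.4, 37 °C, 60 min. Remaining compound measured by LC-ESI-MS in positive ion mode, with UV at 280 nm.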

Data set [6] concerns West Nile virus. Put plainly: Antiviral activity against West Nile virus. The format is functional, organism-based. The method in brief:
as §1

As usually defined, the inhibition is the change of the read-out against control, counted positive when it falls. For orientation: EC50 means the concentration that produces a half-maximal response. Higher therefore signals a need for much substance. The CC50 is the concentration giving 50% cytotoxicity. Higher therefore signals lower toxicity to the cells. The Papp is a coefficient for how fast a substance crosses the barrier.

ATP-dependent RNA helicase DDX3X, sequence (O00571 2-662 limits assumed): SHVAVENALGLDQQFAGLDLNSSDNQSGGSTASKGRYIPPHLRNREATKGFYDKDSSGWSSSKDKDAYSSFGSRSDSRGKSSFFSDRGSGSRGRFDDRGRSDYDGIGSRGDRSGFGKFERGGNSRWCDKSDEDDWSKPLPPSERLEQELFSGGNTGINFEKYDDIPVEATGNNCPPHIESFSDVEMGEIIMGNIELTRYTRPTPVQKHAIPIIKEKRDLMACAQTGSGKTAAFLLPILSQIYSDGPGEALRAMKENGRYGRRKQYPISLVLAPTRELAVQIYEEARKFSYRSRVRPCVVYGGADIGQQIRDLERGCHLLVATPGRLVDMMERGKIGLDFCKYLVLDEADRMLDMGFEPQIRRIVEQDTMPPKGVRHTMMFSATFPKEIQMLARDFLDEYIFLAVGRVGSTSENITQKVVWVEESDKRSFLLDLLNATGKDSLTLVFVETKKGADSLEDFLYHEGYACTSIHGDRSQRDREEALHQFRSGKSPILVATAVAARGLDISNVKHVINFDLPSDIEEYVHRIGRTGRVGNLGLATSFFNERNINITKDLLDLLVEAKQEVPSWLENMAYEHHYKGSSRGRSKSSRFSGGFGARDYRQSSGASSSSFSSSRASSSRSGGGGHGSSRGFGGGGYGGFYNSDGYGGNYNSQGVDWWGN

For `CCOCc1cn(-c2cccc(S(=O)(=O)Nc3cccc(N4CCOCC4)c3)c2)nn1`, in data set [1], the inhibition entry is “inactive”.
Molecule `CCOCc1cn(-c2cccc(S(=O)(=O)Nc3cccc4cnccc34)c2)nn1` showed an EC50 with West Nile virus [2] of 13 µM. For the same molecule, in data set [3], the CC50 at 72 h was above 200 µM. For the same molecule, in data set [4], the Papp worked out at 0.44 ×10⁻⁶ cm/s. The inhibition in data set [1] worked out at 98%. Moreover, in data set [5], the remaining at 1 h, 50 µM was found to be 96%.
Consider `CCc1cn(-c2cccc(S(=O)(=O)Nc3ccccc3C(F)(F)F)c2)nn1`, for which the inhibition in data set [1] was 71%.
`CCCCc1cn(-c2ccc(S(=O)(=O)Nc3ccccc3O)cc2)nn1`: the inhibition in data set [1] was 57%.
Turning to `O=S(=O)(Nc1ccccc1C(F)(F)F)c1cccc(-n2cc(-c3ccccc3)nn2)c1`, the inhibition in data set [1] came to 41%.
In the data set with West Nile virus [6], `C[C@@]1(O)[C@H](O)[C@@H](CO)O[C@H]1n1ccc2c(N)ncnc21` [BETA-2'-C-METHYL-7-DEAZA-ADENOSINE] returned an EC50 of 4.5 µM.
In turn, `C[C@@]1(O)[C@H](O)[C@@H](CO)O[C@H]1n1cnc2c(=O)[nH]c(N)nc21` [2'-B-METHYL-GUANOSINE] gave an EC50 in the data set on West Nile virus [6] of 30 µM.
For `CCCCc1cn(-c2cccc(S(=O)(=O)Nc3ccccc3F)c2)nn1`, the EC50 in the data set on West Nile virus [2] is above 200 µM. This molecule gave a CC50 at 72 h in data set [3] above 200 µM. The inhibition in data set [1] is 24%.
As for `CCCCc1cn(-c2cccc(S(=O)(=O)Nc3ccc(OC)cc3)c2)nn1`, the inhibition in data set [1] was 80%.
Take `CCCCc1cn(-c2cccc(S(=O)(=O)Nc3ccccc3)c2)nn1`: in data set [1], the inhibition is 31%.
As to `CCCCc1cn(-c2cccc(S(=O)(=O)Nc3ccccc3C)c2)nn1`, the EC50 in the data set with West Nile virus [2] turned out to be 39.9 µM. The same molecule registered a CC50 at 72 h in data set [3] above 200 µM. Further, the inhibition in data set [1] is 59%.
Consider `O=S(=O)(Nc1ccccc1C(F)(F)F)c1cccc(-n2cc(C3CCCCC3)nn2)c1`, for which, in data set [1], the inhibition is 52%.
Turning to `CCCCc1cn(-c2cccc(S(=O)(=O)Nc3ccccc3OC)c2)nn1`, the inhibition in data set [1] was 98%.
`C[C@@]1(O)[C@H](O)[C@@H](CO)O[C@H]1n1cnc2c(N)ncnc21`: in the data set on West Nile virus [6], the EC50 worked out at 5.1 µM. This lies in the single-digit micromolar range.
The molecule `CCOCc1cn(-c2cccc(S(=O)(=O)Nc3ccccc3C(F)(F)F)c2)nn1` gave an EC50 in the data set with West Nile virus [2] of 65.9 µM. Further, the CC50 at 72 h in data set [3] was above 200 µM. Further, the Papp in data set [4] came to 0.71 ×10⁻⁶ cm/s. Also, the inhibition in data set [1] amounted to 98%. The remaining at 1 h, 50 µM in data set [5] is 97.1%.
`COCCc1cn(-c2cccc(S(=O)(=O)Nc3ccccc3C(F)(F)F)c2)nn1`: the inhibition in data set [1] came out at 67%.
Take `CC(C)CCc1cn(-c2cccc(S(=O)(=O)Nc3ccccc3C(F)(F)F)c2)nn1`: the inhibition in data set [1] was determined as 96%.
Molecule `CCOC(=O)[C@@](C)(O)[C@@H]1C[C@@H](CO[Si](c2ccccc2)(c2ccccc2)C(C)(C)C)O[C@H]1n1cc(F)c(=O)[nH]c1=O` showed an EC50 in the data set on West Nile virus [6] of 27 µM.
